In the RNAGym collection of RNA variant scans (doi:10.1126/science.aae0568):
This sample holds only a part of the variants without activity.

B1: tRNA (parent)
chain: GUUCCGUUGGCGUAAUGGUAACGCGUCUCCCUCCUAAGGAGAAGACUGCGGGUUCGAGUCCCGUACGGAACG

Variants of: B1
Experiment: yeast fitness relative to wild type (ratio to wild type); higher = fitter; tRNA-Arg(CCU), competitive growth, 37 C, YPD
Procedure, shortened: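 A pool of Saccharomyces cerevisiae strains, each with a tRNA-Arg(CCU) gene variant at the native genomic locus, was competed in YPD at 37°C for 24 hours across six parallel replicates. The variants had been chemically synthesised at a 3% per-site mutation rate over 69 sites, and gene amplicons before and after competition were read by 100-nucleotide paired-end sequencing. Darwinian fitness relative to wild type rested on changes in genotype frequencies. Genotypes required ≥ 100 starting reads, and estimates < 0.5 were set to 0.5.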

Compared with GUUCCGAUGGCGUAAUGGUAACGCGUCUCCCUCCUAAGGAGAAGACUGCGGGUUUGAGUCACGUACGGAACG [U7A C55U C61A], GUUCCGUUGGCGUAAUGGUAUCGCGUCUCCCUCCUAAGGAGAAGACUGUGGGUACGAGUCCCGUACGGAACG [A21U C49U U54A] is lower in yeast fitness: 0.508 for the first, no more than 0.5 for the second.

GUUCCGUUGGCGUAAUGGUCACGCGUCUCCCACGUAUGGAGAAGACUGCGGGUUCGAGUCCCGUACGGAACG [A20C U32A C34G A37U] and GUUCAGUUGGCGUAAUGGUAACGCGUCUCCCUCCUAAGGAGAAGACUGCGCGUUCGAGUCCCCUCCGGAUCG [C5A G51C G63C A65C A70U] cannot be ordered by yeast fitness: no more than 0.5 for the first, no more than 0.5 for the second.

GUUCCGUUGGCGUAAUGGUAACGCGUCUCCCUCCCACGGAGAAGACUGCGGGUUCGAGUCCUGUCCGGAACG [U35C A37C C62U A65C] and GUUCCGUUGGCAUAAUGGUAACGAGUCUCCCUCCUAAGGAGAAGGCUGCAGGUUCGAGUCCCGUACGGAACG [G12A C24A A45G G50A] cannot be ordered by yeast fitness: no more than 0.5 for the first, no more than 0.5 for the second.

Compared with GUUCCGUUGGCGUAAUGGUAACGCGUCUCCCUCCUCAGGAGACGACUGCGGGUUCGAGUCGCGUACGGAGCG [A36C A43C C61G A70G], GUUCCGUUGAAGUAAUGGUAACGCGUCUACCUCCUAAGGAGAAGACUGCGGGUUCGAGUCCCGUACGGUACG [G10A C11A C29A A69U] is higher in yeast fitness: no more than 0.5 for the first, 0.538 for the second.

First: GUUCCCUUGGCGUAUUGGUAACCCGUCUCCGUCCUAGGGAGAAGACUGCGGGUUCCAGUCCCGUACGGAACG [G6C A15U G23C C31G A37G G56C]
Second: GUGCUGUUGGCGUAAUGGUAACGCGUCUCCCUCCUAAGGAGAAGACUGCGGGUUCGAGUCCCGUACGGAACG [U3G C5U]
The yeast fitness of the first is lower: no more than 0.5 for the first, 0.724 for the second.

Going from GGUCCGUUGACGUAAUGGUAACGCGUCUCCCUCCUAAGGAGAAGACUGCGGGUUCGAGUCCCGUACGGAACG [U2G G10A] to GUUCCGUUGGCGUAAUGGUAAGGCGUCUCCCUCCUAAGGAGAAGACUGGGGGUUCGAGUCCCGUAAGGAACG [C22G C49G C66A], the yeast fitness falls from 0.697 to no more than 0.5.

Compared with GUUCCGUUGGCGUCAUGGUAACGCGUCUCCCUCCUAAGGAGAAGACUGCGGCUUCGCGUCCCCUACGGAACG [A14C G52C A57C G63C], GCCCCGUUGGCGUAAUGGUAACGCGUCUCCCUCCUAAGGAGAAGACUGCGGGUUCGAGUCCCGUACGGAACG [U2C U3C] is higher in yeast fitness: no more than 0.5 for the first, 0.885 for the second.

First: GUUCCGUUGGCGUAAUGGUAACGCGUCCCCCUCCUAAGGAGAAGACUGCGGGUUCGCGUCCCGUACGGAACG [U28C A57C]
Second: GUUCCGUUGCCGUAAUGGUAACGCGAUUCCCUCCUAAGGAGGAGACUGCGGGUUCGAGUCCCGUACGGAGCG [G10C U26A C27U A42G A70G]
The yeast fitness of the first is higher: 0.586 for the first, no more than 0.5 for the second.

Going from GUUACGUUGGCGUAAUGGUAACGCGUCUCGCUCCUAAGGAGAAGACUGCGGGUUCGAGUCCCGUACGGAACG [C4A C30G] to GUUGAGUUGGCGUAAUGGUAUCGCGUCUCCCUCGUAAGGAGAAGACUGCGGGUUCGAGUCCCGUACGGAACG [C4G C5A A21U C34G], the yeast fitness falls from 0.661 to no more than 0.5.

GUUCCGUUGGCGUAGUGGUAACGCGUCUACCUCCUAAGGAGAAGACGGCGGGUACGAAUCCCGUACGGAACG [A15G C29A U47G U54A G58A] and GUUCCGUUGGCGUAAUGCUAACGUGUCUCCCUCCUAAGGAGAAGACUGCGGGUUCGAGUCCCGUAUGGAACG [G18C C24U C66U] cannot be ordered by yeast fitness: no more than 0.5 for the first, no more than 0.5 for the second.

First: GUUCCGUUGGCGUAAUGGUAACGCGUCUCCCUCCUAAGGAGAAGACUGAGGGUUCGAGUGCCGUACGGACCG [C49A C60G A70C]
Second: GUUCCGUUGGCGUAAUGGUACCGCGAGUCCCUCCUAAGGAGAAGACUGCGGGUUCGAGUCCCGUACGGAACG [A21C U26A C27G]
The yeast fitness of the first is lower: no more than 0.5 for the first, 0.581 for the second.

Going from GUUCCGUUGGCGUAAUGGUAACGCGAAUCCCUCCUAAGGAGAAGACUGCGGGUUCGAGUCCCGUACGGAACG [U26A C27A] to GUUCCGAUGGCGUAAUGGUAACGCGUCUCCCUCCUAAGGAGAAGACGGCGGGUUCGAGUCCCGUACGGAACG [U7A U47G], the yeast fitness falls from 0.671 to 0.557.

First: GUUCCGUUGGCGUAAUGGUAACGUGGCUCCCUCCUAAGGAGAAGACUGCGAGUUCGAGUCCCGUACGGAACG [C24U U26G G51A]
Second: GUUCAGUUGGUGUAAUGGUAACGCGUCUCCCUCCUAAGGAGAACACUGUGGGUUCGAGUCCCGUACGGAACG [C5A C11U G44C C49U]
The yeast fitness of the first is lower: no more than 0.5 for the first, 0.53 for the second.

First: GUUCCGUUGGCGUAAUGGUAACGCGUCUCCGUCUUAAGGCAAAGACUGCGGGUUCGAGUCCCGUACGGAACG [C31G C34U A40C G41A]
Second: GUUCCGUAGGCGUAAUGGUAACGCGUCUCCUUCCUAAGGAGAAGACUGCGGGUUCGAGUCCCGUACGGCACG [U8A C31U A69C]
The yeast fitness of the first is lower: no more than 0.5 for the first, 0.557 for the second.

Compared with GUUCCGUUGGCAUAAUGGUAACGCGUCUCCCUCCUAAGGAGAAGACUGCGGGUUCGAGUCCCGUACGUAACG [G12A G68U], GUUCCGUUGGAGUAAUGGUAACGCGUUUCCUUCGUAAGGGGAAGACUGCGGGUUCGAGUCCCGUACGGAACG [C11A C27U C31U C34G A40G] is lower in yeast fitness: 0.863 for the first, no more than 0.5 for the second.

GUUCCGUUCGCGUAAUGGUAACGCGUCUCCCUCCUAAGGAGCAGACUGGGGGAUCGAGUCCCGUACGGAACG [G9C A42C C49G U53A] and GUUCCGUUGGCCUAAUGGUAUCGCGUCUCCCUCCUAAGGAGAAGACUGCCGGUUCGAGUCCCGUACGGACCG [G12C A21U G50C A70C] cannot be ordered by yeast fitness: no more than 0.5 for the first, no more than 0.5 for the second.

First: GUUACGUUGGCGUAAUGGUAACGCGUCUCCCUCCUAAGGAGAAGAGUGCGGGUUGGAGUCCCGUACGGAACG [C4A C46G C55G]
Second: GUUCCGUAGGCGUAAUGGUAACGCGUCUCCCUCCUAAGGAGAAGACUGCGGGUUCGAGUCCCGUACGCAACG [U8A G68C]
The yeast fitness of the first is lower: no more than 0.5 for the first, 0.661 for the second.

Compared with GUUCCGUUGGCGUAAUGGUAACGCGUCUCCCUCCUAAGGAGAAGACUGCGGGCUCGAGUCCCGUAUGGAACG [U53C C66U], GUUCUGUUGGCGUAAUGGUAACGAGUCUCCCUCCUAAGCAGAAGACUGCGGGUUCGAGUCCCGUACGGACCG [C5U C24A G39C A70C] is lower in yeast fitness: 0.814 for the first, no more than 0.5 for the second.

With GUUCCGUUGGCGUAAUGGUAACGCGACUCCCUCCUAAGGUGAAGACUGCGGGUUCGAGUCCCGUCCGGAACG [U26A A40U A65C] the yeast fitness was 0.662.
